# Measured values: ChEMBL document CHEMBL3763019, “Discovery of benzenesulfonamide derivatives as potent PI3K/mTOR dual inhibitors with in vivo efficacies against hepatocellular carcinoma” (Bioorg Med Chem, 2016)
# pIC50: −log10 of the molar value.
# Key:
# [1] = Antiproliferative activity against human OVCAR4 cells incubated for 48 hrs by sulforhodamine B assay; type: functional; conditions: OVCAR-4, 48 h
# Method in brief: (§1)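 Run externally by the US National Cancer Institute as part of its 60 human cancer cell line cytotoxicity screen (NCI-60).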
# [2] = Antiproliferative activity against human OVCAR5 cells incubated for 48 hrs by sulforhodamine B assay; type: functional; conditions: OVCAR-5, 48 h; method in brief: as §1
# [3] = Antiproliferative activity against human Caki1 cells incubated for 48 hrs by sulforhodamine B assay; type: functional; conditions: CAKI-1, 48 h; method in brief: as §1
# T47D = assay: Antiproliferative activity against human T47D cells incubated for 48 hrs by sulforhodamine B assay; type: functional; method in brief: as §1
# Mus musculus = assay: Toxicity in BALB/C nude mouse xenografted with human Bel7404 cells assessed as reduction in body weight at 30 mg/kg, po qd for 14 consecutive days; type: organism-based; conditions: in vivo
# Method in brief: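 Male BALB/C nude mice were implanted with BEL-7404 cells. When tumors reached 100–300 mm³ (after 12 days), mice were randomized to 6 per treatment group and 8 controls. The drug, suspended in 5% polysorbate 80 in water, was given orally once daily for 14 days from day 13. Body weight and mortality were tracked during dosing, and mice were sacrificed on day 29.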
# A549 [4] = assay: Cytotoxicity against human A549 cells after 72 hrs by MTT assay; type: functional, cell-based; conditions: A549, 72 h
# Method in brief: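 Log-phase cells at 40,000–50,000 cells/mL in DMEM with 10% FBS and antibiotics were seeded and cultured overnight at 37 °C, 5% CO₂. Compounds were diluted in DMSO/PBS from 10^-4 to 10^-9 M and applied for 72 h. MTT (5 mg/mL stock) was then added for 4 h and absorbance read at 570 nm. IC50 came from nonlinear regression on triplicate wells, averaged.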
# [5] = target: T1, Phosphatidylinositol 4,5-bisphosphate 3-kinase catalytic subunit delta isoform (Homo sapiens) (UniProt O00329); assay: Inhibition of PI3K-delta (unknown origin) using PIP2 as substrate at 10 nM incubated for 1 hr by Kinase-Glo luminescent kinase assay
# T1 sequence (whole entry): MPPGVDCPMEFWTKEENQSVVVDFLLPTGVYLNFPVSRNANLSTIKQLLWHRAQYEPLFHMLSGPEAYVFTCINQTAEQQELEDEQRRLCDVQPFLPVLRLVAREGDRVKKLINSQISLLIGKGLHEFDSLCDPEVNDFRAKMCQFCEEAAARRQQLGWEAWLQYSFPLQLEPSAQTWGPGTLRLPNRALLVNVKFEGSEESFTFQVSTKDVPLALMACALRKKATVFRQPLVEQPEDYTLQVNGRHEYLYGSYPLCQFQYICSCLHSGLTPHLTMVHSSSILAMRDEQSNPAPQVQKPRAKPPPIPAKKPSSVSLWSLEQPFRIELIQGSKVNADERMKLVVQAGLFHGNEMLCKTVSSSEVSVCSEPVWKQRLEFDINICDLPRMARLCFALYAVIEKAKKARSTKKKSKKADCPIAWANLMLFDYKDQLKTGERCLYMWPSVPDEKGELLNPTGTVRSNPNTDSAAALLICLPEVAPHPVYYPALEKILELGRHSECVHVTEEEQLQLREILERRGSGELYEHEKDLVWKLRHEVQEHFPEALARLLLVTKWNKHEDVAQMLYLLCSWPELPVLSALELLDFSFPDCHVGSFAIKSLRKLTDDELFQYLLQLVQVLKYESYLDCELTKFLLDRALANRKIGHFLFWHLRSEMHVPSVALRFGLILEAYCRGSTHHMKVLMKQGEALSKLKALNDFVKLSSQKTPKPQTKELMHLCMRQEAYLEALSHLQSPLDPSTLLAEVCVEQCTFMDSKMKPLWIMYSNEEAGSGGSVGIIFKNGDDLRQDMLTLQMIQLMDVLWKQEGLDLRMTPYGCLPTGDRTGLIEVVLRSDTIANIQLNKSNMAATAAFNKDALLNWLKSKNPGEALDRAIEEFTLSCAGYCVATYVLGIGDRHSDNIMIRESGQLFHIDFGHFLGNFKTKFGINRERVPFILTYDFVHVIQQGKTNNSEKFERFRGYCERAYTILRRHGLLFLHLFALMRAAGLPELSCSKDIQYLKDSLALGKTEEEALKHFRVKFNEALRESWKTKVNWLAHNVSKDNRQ
# Method in brief: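 Final PIP2 was 50 µM and ATP 25 µM; PI3Kδ was 1.65 nM. Reactions ran 1 h at room temperature, then Kinase-Glo was added for 15 min before reading luminescence. Percent inhibition was derived from RLU. Dose-response used ten 3-fold dilutions (top 100 or 500 nM) in duplicate.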
# [6] = target: Phosphatidylinositol 4,5-bisphosphate 3-kinase catalytic subunit gamma isoform (Homo sapiens, UniProt P48736); assay: Inhibition of PI3K-gamma (unknown origin) at 10 nM after 40 mins by ADP-Glo luminescent kinase assay
# Phosphatidylinositol 4,5-bisphosphate 3-kinase catalytic subunit gamma isoform, sequence (P48736 whole entry, looked up, canonical isoform): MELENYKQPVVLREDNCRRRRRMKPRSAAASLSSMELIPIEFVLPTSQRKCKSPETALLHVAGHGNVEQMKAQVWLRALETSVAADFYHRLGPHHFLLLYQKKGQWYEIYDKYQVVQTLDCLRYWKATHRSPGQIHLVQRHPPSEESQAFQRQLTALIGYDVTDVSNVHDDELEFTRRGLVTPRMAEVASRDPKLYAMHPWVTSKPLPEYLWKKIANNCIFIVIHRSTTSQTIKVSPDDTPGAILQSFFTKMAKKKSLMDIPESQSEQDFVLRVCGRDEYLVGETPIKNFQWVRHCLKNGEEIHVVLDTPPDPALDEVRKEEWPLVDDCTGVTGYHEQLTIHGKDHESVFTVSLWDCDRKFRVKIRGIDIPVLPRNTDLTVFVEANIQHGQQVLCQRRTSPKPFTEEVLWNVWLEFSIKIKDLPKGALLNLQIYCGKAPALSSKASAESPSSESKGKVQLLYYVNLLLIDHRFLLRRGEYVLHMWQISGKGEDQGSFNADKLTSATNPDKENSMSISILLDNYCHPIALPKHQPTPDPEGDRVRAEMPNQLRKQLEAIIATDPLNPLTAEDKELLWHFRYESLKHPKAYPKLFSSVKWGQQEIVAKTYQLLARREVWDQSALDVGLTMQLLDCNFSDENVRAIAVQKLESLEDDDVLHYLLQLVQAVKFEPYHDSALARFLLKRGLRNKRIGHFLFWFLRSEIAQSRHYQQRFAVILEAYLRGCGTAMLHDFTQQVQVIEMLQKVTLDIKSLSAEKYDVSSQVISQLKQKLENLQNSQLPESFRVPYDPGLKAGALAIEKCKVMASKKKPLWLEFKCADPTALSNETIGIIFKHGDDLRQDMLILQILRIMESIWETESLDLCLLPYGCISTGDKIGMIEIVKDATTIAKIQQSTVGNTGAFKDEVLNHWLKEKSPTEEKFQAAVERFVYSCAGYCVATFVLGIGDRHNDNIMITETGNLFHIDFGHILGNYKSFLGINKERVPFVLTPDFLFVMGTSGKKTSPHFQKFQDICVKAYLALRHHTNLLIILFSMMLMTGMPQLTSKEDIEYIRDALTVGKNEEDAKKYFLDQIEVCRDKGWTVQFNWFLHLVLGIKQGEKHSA
# Method in brief: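 Final enzyme was PI3Kβ 4.8 nM and PI3Kγ 7.6 nM. ADP-Glo reagent stopped the reaction (40 min), then detection reagent was added (60 min) and luminescence read. Percent inhibition was derived from RLU.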
# CCRF-CEM = assay: Antiproliferative activity against human CCRF-CEM cells incubated for 48 hrs by sulforhodamine B assay; type: functional; method in brief: as §1
# [7] = Antiproliferative activity against human HL-60(TB) cells incubated for 48 hrs by sulforhodamine B assay; type: functional; conditions: HL-60, 48 h
# A549 [8] = assay: Antiproliferative activity against human A549 cells incubated for 48 hrs by sulforhodamine B assay; type: functional; conditions: A549, 48 h; method in brief: as §1
# NCI-H226 = assay: Antiproliferative activity against human NCI-H226 cells incubated for 48 hrs by sulforhodamine B assay; type: functional; conditions: NCI-H226, 48 h; method in brief: as §1
# [9] = Antiproliferative activity against human HCT116 cells incubated for 48 hrs by sulforhodamine B assay; type: functional; conditions: HCT-116, 48 h; method in brief: as §1
# [10] = Antiproliferative activity against human HCT15 cells incubated for 48 hrs by sulforhodamine B assay; type: functional; conditions: HCT-15, 48 h; method in brief: as §1
# [11] = Antiproliferative activity against human LOXIMVI cells incubated for 48 hrs by sulforhodamine B assay; type: functional; conditions: LOX IMVI; method in brief: as §1
# SK-MEL-2 = assay: Antiproliferative activity against human SK-MEL-2 cells incubated for 48 hrs by sulforhodamine B assay; type: functional; conditions: SK-MEL-2, 48 h; method in brief: as §1
# [12] = Antiproliferative activity against human OVCAR3 cells incubated for 48 hrs by sulforhodamine B assay; type: functional; conditions: OVCAR-3, 48 h; method in brief: as §1
# [13] = read-out: pLC50 (the source's name) (converted)
smiles,measurement,setting,value
COc1ncc(-c2ccc3nccc(C#CCN4CCN(S(C)(=O)=O)CC4)c3c2)cc1NS(=O)(=O)c1ccc(F)cc1F,GI50,[1],0.257 µM
same,CC50,[1]; [13],46.8 µM
same,TGI,[1]; read-out: pTGI (converted),11.5 µM
same,GI50,[2],0.0372 µM
same,CC50,[2]; [13],60.3 µM
same,TGI,[2]; read-out: pTGI (converted),16.2 µM
same,GI50,[3],0.155 µM
same,CC50,[3]; [13],40.7 µM
same,TGI,[3]; read-out: pTGI (converted),13.8 µM
same,GI50,T47D,< 0.01 µM
same,CC50,T47D; [13],> 100 µM
same,TGI,T47D; read-out: pTGI (converted),0.0135 µM
same,Activity,Mus musculus,Non-toxic
same,pIC50,A549 [4],5.75
same,inhibition,[5],25.8%
same,inhibition,[6],95%
same,GI50,CCRF-CEM,0.148 µM
same,CC50,CCRF-CEM; [13],> 100 µM
same,TGI,CCRF-CEM; read-out: pTGI (converted),2.57 µM
same,GI50,[7],0.0195 µM
same,CC50,[7]; [13],> 100 µM
same,TGI,[7]; read-out: pTGI (converted),1.45 µM
same,GI50,A549 [8],0.0724 µM
same,CC50,A549 [8]; [13],44.7 µM
same,TGI,A549 [8]; read-out: pTGI (converted),5.5 µM
same,GI50,NCI-H226,0.245 µM
same,CC50,NCI-H226; [13],7.24 µM
same,TGI,NCI-H226; read-out: pTGI (converted),1.82 µM
same,GI50,[9],0.138 µM
same,CC50,[9]; [13],5.75 µM
same,TGI,[9]; read-out: pTGI (converted),1.66 µM
same,GI50,[10],0.055 µM
same,CC50,[10]; [13],6.61 µM
same,TGI,[10]; read-out: pTGI (converted),1.35 µM
same,GI50,[11],0.0813 µM
same,CC50,[11]; [13],5.62 µM
same,TGI,[11]; read-out: pTGI (converted),1.35 µM
same,GI50,SK-MEL-2,0.11 µM
same,CC50,SK-MEL-2; [13],26.3 µM
same,TGI,SK-MEL-2; read-out: pTGI (converted),0.871 µM
same,GI50,[12],0.0513 µM
same,CC50,[12]; [13],6.61 µM
same,TGI,[12]; read-out: pTGI (converted),1.1 µM
